# A selection: hits, their analogues and other compounds. The true share with any hit is near 2.1%.
# beta cell repl – inducers of beta-cell replication in MIN6 cells; proliferation, % at 10 µM; 0.29% of 330,000 active; MIN6 cells proliferation, ATPlite luminescence, 48 h; cells starved in 0.2% serum; 100% = growth in 10% serum;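 active = compounds whose signal lies at least 3.5 SD above the mean of all wells on their plate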;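 note: 0% = DMSO-treated cells in low-serum medium and 100% = 10% serum control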
# iPSC survival up – hiPSC single-cell survival enhancement; ATPlite luminescence; 100% = ROCK inhibitor wells, 0% = DMSO; survival enhancement, % at 20 µM; 0.044% of 360,000 active; in the data active = survival enhancement above about 18%;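 note: cells exposed to compounds for 16 hours before the ATP read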
# UCH37 inh – blocks the human deubiquitinase UCH37. Q9Y5K5. inhibition, % (test concentration not listed). purified proteasome/UCH37, Ub-AMC cleavage fluorescence. 0.33% of 330,000 active. AID 588478;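 active = mean inhibition over replicate wells above about 20%, limit read from the data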;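 note: 0% = compound-free wells with enzyme and 100% = wells lacking proteasome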
# Target sequence (Q9Y5K5 whole entry, looked up): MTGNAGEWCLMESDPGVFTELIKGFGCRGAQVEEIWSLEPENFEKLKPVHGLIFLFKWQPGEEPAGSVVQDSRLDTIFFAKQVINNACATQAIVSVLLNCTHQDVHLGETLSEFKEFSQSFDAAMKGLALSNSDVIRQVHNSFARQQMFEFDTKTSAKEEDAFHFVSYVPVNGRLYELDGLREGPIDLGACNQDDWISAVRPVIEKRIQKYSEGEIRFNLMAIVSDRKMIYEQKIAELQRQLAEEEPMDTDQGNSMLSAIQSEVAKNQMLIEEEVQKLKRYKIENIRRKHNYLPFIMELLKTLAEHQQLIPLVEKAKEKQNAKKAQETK
#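 Material: human UCH37 enzyme supplied as purified proteasome complex / Amount: 0.15 nM proteasome as dispensed / Buffer or medium: pH 7.4 Tris-HCl (50 mM) with ovalbumin, ATP-MgCl2, DTT / Times: preincubation 30 min, reaction 25 min, room temperature / Technique: AMC fluorescence from Ub-AMC cleavage, excitation 355 nm, emission 460 nm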
# CRFBP-R2 agonist – CRF-BP/CRF-R2 complex agonism; HEK293 CRF-R2/CRF-BP, calcium dye fluorescence (FLIPR); percent of saturating CRF peptide response; activation, % at 13.2 µM; 0.46% of 350,000 active; AID 588473;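 active = activation of at least 50%, plus an integration ratio under a set limit after plate pattern correction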;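 note: plate controls were neutral control wells without compound for no effect and CRF at EC100 for full effect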
# CRFBP-R2 block – antagonists of CRF-binding protein/CRF-R2 receptor complex; HEK293 CRF-R2/CRF-BP, CRF-induced calcium fluorescence; inhibition, % at 11.8 µM; 0.59% of 350,000 active;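 active = inhibition of the ligand-induced calcium signal above about 50% at the single tested concentration, limit read from the data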
# Cardio protect – modulators protecting cardiomyocytes from myocardial damage. H9c2 cardiomyocytes, H2O2 injury protection, ATPLite, 2 h. protection from H2O2 cell death, % at 20 µM. 0.63% of 360,000 active. AID 588492;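 active = compounds giving at least 50% protection of heart cells from peroxide-induced death in the single-dose screen, raw or plate-pattern-corrected value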;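 note: 0% = DMSO wells with peroxide and 100% = DMSO wells without peroxide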
# Active calls of the source: *; / = no result given; ! = a repeat was not active.
SMILES,beta cell repl,iPSC survival up,UCH37 inh,CRFBP-R2 agonist,CRFBP-R2 block,Cardio protect
CCOC(=O)C1CCN(C(=O)c2ccc3c(=O)n4nc(Nc5cc(C)ccc5C)sc4nc3c2)CC1,-5.9,1.8,-5.2,2.9,-26.9,17.0
O=C(CSc1nc(-c2cccs2)cc(C(F)(F)F)n1)NCCCN1CCOCC1,-0.9,-1.2,3.8,-0.8,3.9,1.2
Cc1cc(-c2ccc(C=Nn3cnnc3)o2)c(C)c([N+](=O)[O-])c1,/,/,6.9,/,/,/
COc1cc(SC)ccc1C(=O)Nc1ncc(C)s1,-5.5,-2.5,-18.1,0.3,104.5*,-27.4
CCOC(=O)CN1C(=O)S/C(=C/c2cccc([N+](=O)[O-])c2O)C1=O,-3.1,-3.3,15.1,0.5,12.1,-8.6
CCc1sc(C(=O)Nc2nc(-c3ccccn3)cs2)cc1C,-6.7,0.8,5.9,-1.1,14.1,51.4*
CCOC(=O)C1(CC2CCCCO2)CCN(Cc2nccn2-c2ccc(OC)cc2)CC1 (stereo not drawn),-3.3,-0.3,5.9,-2.8,52.3*,1.1
CC(C)(C)C(=O)NC(=S)NNC(=O)c1sc2ccccc2c1Cl,-2.5,-0.2,4.2,225.8*,-261.7,-21.6
CCN1C(=O)/C(=C/C=C2/SCCN2C)SC1=S,-3.0,0.2,7.5,59.2*,-18.2,-15.6
CC(=O)Nc1ccccc1NC(=O)CC(C)=NNC(=O)c1ccncc1,/,/,0.0,/,/,/
Cc1ccc(-c2n[nH]c(=S)n2/N=C/c2c(C)nn(-c3ccccc3)c2C)cc1,0.0,1.4,/,-1.0,18.2,-6.4
O=C1c2cccc3c(N4CCCCC4)ccc(c23)C(=O)N1c1cccc(O)c1,-6.1,0.2,-3.8,161.4*,-131.8,-16.3
O=C(OCCN1C(=O)c2cccc3c(N4CCOCC4)ccc(c23)C1=O)c1cccc(Cl)c1,/,/,-24.6,175.2*,-168.5,/
COc1cccc2ccc(CC(O)(c3ccccc3)c3ccccc3)nc12,/,-0.1,/,4.4,58.4*,4.9
Cc1nc(N=C(N)NC(=O)N2c3ccccc3Sc3ccccc32)nc2ccccc12,/,/,-1.2,/,/,/
CCCCC(=O)NN=C(C)CC(=O)Nc1ccccc1Br,/,/,3.3,/,/,/
CN(C)C(=O)COC(=O)[C@H](Cc1ccccc1)NC(=O)c1ccco1,-1.9,1.1,4.4,106.6*,-41.7,2.2
COc1ccc(-n2c(O)c(/C=N/NS(=O)(=O)c3cc(C)ccc3C)c3ccccc3c2=O)cc1OC,-1.3,0.9,-6.0,111.0*,-153.8,-3.3
COc1cccc2c(=O)n(CC(=O)N3CCc4ccccc43)ccc12,1.0,-0.3,0.5,71.9*,-54.9,-3.1
COc1ccc(CSc2nc3ccccc3c(=O)[nH]2)cc1F,1.6,1.2,-0.4,-1.3,-9.4,53.2*
Nc1ccc2ccc(O)cc2c1,/,-3.3,-12.2,-2.3,18.1,-15.2
CN(CC(=O)Nc1ccc(F)cc1)C(=O)CCc1nc2ccccc2c(=O)[nH]1,0.3,0.3,1.3,5.1,14.1,60.1*
CC1(C)CC2CC(C)(CN2C(=O)COC(=O)Cn2[nH]c(=O)c3ccccc3c2=O)C1 (stereo not drawn),-4.5,-1.0,2.1,0.0,-22.4,51.7*
Cc1ccc2nc3sc(C(=O)NCc4ccco4)c(N)c3cc2c1,-3.7,2.0,-2.3,3.2,-7.3,-11.0
CCc1cccc(CC)c1N1C(=O)C2=C(SCCCS2)C1=O,/,-3.1,/,137.2*,-126.7,-0.8
SMILES,beta cell repl,iPSC survival up,UCH37 inh,CRFBP-R2 agonist,CRFBP-R2 block,Cardio protect
O=C(N/N=C/c1ccc(-c2cccc([N+](=O)[O-])c2)o1)c1ccccc1O,-4.7,3.4,/,-2.7,11.9,35.4
CCOC(=O)C1=C(CSc2nc(CC)c(C)cc2C#N)OC(N)=C(C#N)C1c1ccccc1 (stereo not drawn),-3.6,4.0,-3.8,3.5,16.8,11.1
O=C(NN=Cc1cc(Br)ccc1O)c1ccncc1,/,/,4.6,/,/,/
O=S(=O)(NC1CCCCC1N1CCOCC1)c1ccc(Cl)cc1 (stereo not drawn),-3.1,-0.8,2.1,132.6*,-130.7,9.0
O=C(Cn1ncc2c([nH]c3ccccc32)c1=O)NCCc1ccccc1,0.2,-0.5,4.9,3.1,4.4,1.7
Cc1cc(C)n2nc(/C(C#N)=C/c3ccccc3)c(C#N)c2n1,/,5.1,-48.5,1.8,98.8*,34.1
CC(C)n1nc(C(=O)Nc2nc3ccccc3[nH]2)c2ccccc2c1=O,-0.4,-0.3,3.3,-1.9,-16.2,59.6*
CC(Oc1ccccc1)c1ccnc2nc(N=CN(C)C)nn12 (stereo not drawn),/,/,-97.9,/,/,/
COc1cccc2cc(C(C)N(CCCN3CCOCC3)C(=S)Nc3ccc(C)c(C)c3)oc12 (stereo not drawn),-3.5,0.1,2.3,2.8,-23.6,-1.3
O=C1c2cccc3c(O)ccc(c23)C(=O)N1Cc1ccco1,1.1,-0.4,9.2,251.7*,-216.4,18.2
Fc1ccc(N=c2ssnc2Cl)c(F)c1,-5.3,-1.3,1.8,69.8*,-10.2,-16.6
CCOC(=O)c1[nH]c2cc(OC)c(OC)cc2c1NC(=O)C(C)N1CCN(Cc2ccccc2)CC1 (stereo not drawn),-1.6,5.8,-121.2,-2.8,12.2,55.5*
O=C(NN=Cc1ccc[nH]1)c1cncc(Br)c1,/,/,11.6,/,/,/
COc1ccc(-n2cc(-c3ccccc3)c3c(N4CCOCC4)ncnc32)cc1,-3.1,-0.6,-9.7,-2.4,6.0,58.5*
CC1Cc2ccccc2N1C(=O)CSc1nc2c(c(=O)n(C)c(=O)n2C)n1Cc1ccccc1 (stereo not drawn),-3.8,-2.2,4.6,0.6,6.5,71.5*
CCc1ccc2c(c1)cc(CN(Cc1ccco1)C(C)=O)c1nnnn12,10.8*,-0.9,5.0,-0.7,-22.5,-1.4
COc1ccccc1-c1cc(C(=O)NN)[nH]n1,-1.3,0.0,3.0,-0.9,57.2*,3.6
O=[N+]([O-])c1ccc(-c2ccc(/C=N/Nc3nc(NCc4ccccc4)nc(N4CCOCC4)n3)o2)cc1,-5.8,-3.3,/,56.5*,-88.7,-11.5
O=C(OCCN1C(=O)c2cccc3c(N4CCOCC4)ccc(c23)C1=O)c1ccccc1Cl,/,0.8,-16.4,170.1*,-164.5,-8.9
COCc1cc(C)nc(OCC(=O)NN=Cc2ccccc2O)c1C#N,/,/,-3.7,/,/,/
O=C1c2ccccc2C(=O)c2c1ccc1c(=O)n(C3CCCCC3)[nH]c21,-5.2,0.3,7.2,-1.3,-16.6,-5.3
Cn1c(C=NNC(=O)c2ccccc2Br)nc2ccccc21,/,/,-16.8,/,/,/
Cc1nc(-n2[nH]c3c(c2=O)CCCC3)[nH]c(=O)c1Cc1ccccc1,-5.5,0.9,0.3,58.0*,-54.0,70.3*
O=C(c1ccc(F)cc1)N1CCCC(C(=O)N2CCc3ccccc3C2)C1 (stereo not drawn),-1.3,-0.6,2.0,0.0,-5.3,-0.6

# Assay outcomes deposited in PubChem BioAssay by several laboratories.
